From PubChem
This is a sample that favours compounds with a hit; in the whole collection about 4% have one here.
TAAR1 ag: agonists of human TAAR1 | activation, % at 3 µM | CHO RD-HGA16 TAAR1, Fluo-8 calcium fluorescence; vehicle wells 0%, saturating PEA agonist 100% | Q96RJ0 | 0.99% of 360,000 active;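 active = activation above the mean activation of all test compounds in the run plus 3 SD, cut at about 38% in these data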
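Benchmarks: low control DMSO, high control PEA (EC100); System: CHO RD-HGA16 cells carrying human TAAR1 plus Gα16; Detection: Fluo-8 fluorescence, 5 s baseline then 140 s kinetic read; Schedule: 17-24 h plating, Fluo-8 75 min 37 °C, 30 min RT; Read-out basis: % activation from peak over basal fluorescence ratio, DMSO-to-PEA scaled.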
DAGLB inh: blocks human DAGLB lipase activity. Q8NCG7. HEK293T DAGLB membrane lysate, EnzChek fluorogenic substrate. inhibition, % at 5.17 µM. 0.059% of 340,000 active; in the data active = inhibition above about 34%
GPR7 antag: antagonists of human GPR7 (neuropeptides B/W receptor 1) | GPR7-expressing cells, fluorescence antagonist assay | inhibition, % at 4.4 µM | 1.1% of 290,000 active; in the data active = inhibition above about 16%, passing the limit was not always enough;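 note: cells stimulated with the agonist NPW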
MPTP inh: permeability transition pore inhibition; isolated mouse mitochondria, Ca2+ swelling absorbance, 30 min; inhibition, % at 10 µM; 1.4% of 360,000 active;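 active = inhibition of 50% or more, scaled per plate between neutral and stimulator controls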
TAAR1 antag: human TAAR1 antagonism; AID 624466; Q96RJ0; CHO RD-HGA16 TAAR1, Fluo-8 calcium fluorescence, antagonist; inhibition, % at 3 µM; 1.5% of 360,000 active;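 active = inhibition above a per-plate cutoff, the mean inhibition of test compounds on that plate plus 3 SD, cut at about 49% in these data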
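test system = CHO RD-HGA16 cells bearing hTAAR1 | replication = singlicate | controls = DMSO-only wells and EC80 β-PEA-stimulated wells | reagent = EC80 β-phenethylamine stimulus | read-out basis = percent inhibition of PEA-evoked calcium signal, max/basal emission ratio | schedule = seeding 17-24 h prior, 75-min 37 °C, 30-min RT dye loading | signal = kinetic Fluo-8 calcium fluorescence measurement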
TAAR1 nonsel count: counter-screen for TAAR1 antagonists: nonselective antagonists. shares compounds with TAAR1 antag. inhibition, % at 3 µM. counterscreen cell line, calcium fluorescence, antagonist mode. 77% of 2,400 active; in the data active = inhibition above about 22%;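 note: CHO-Ga16 host cells stimulated with ATP at an EC80 level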
TAAR1 ant conf: human TAAR1 antagonism, confirmed; shares compounds with TAAR1 antag; TAAR1-expressing cells, fluorescence antagonist read-out; inhibition, % at 3 µM; 40% of 2,400 active; in the data active = inhibition above about 49%;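 note: CHO-Ga16 host cells challenged with agonist PEA near its EC80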
Ga16 ag counter: counter-screen for TAAR1 antagonists: nonselective Ga16 agonists | shares compounds with TAAR1 antag | Ga16-expressing cells, calcium fluorescence, agonist counterscreen | activation, % at 3 µM | 18% of 2,400 active | AID 651953; in the data active = activation above about 12%
TAAR1 ag count: activates human TAAR1 in antagonist counter-screen; activation, % at 3 µM; AID 651955; hTAAR1 cell line, fluorescence activation, agonist mode; shares compounds with TAAR1 antag; 2% of 2,400 active; in the data active = activation above about 37%;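 note: CHO cells stably expressing TAAR1 with calcium dye readout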
Of the large screens only hits and unclear results are named; the others gave an inactive call (follow-up assays come after a bar, where shown).

Cn1nc(C(=O)Nc2ccc(S(=O)(=O)N3CCCCC3)cc2)c2ccccc2c1=O	TAAR1 antag 96.0 | TAAR1 nonsel count inactive | TAAR1 ant conf inactive | Ga16 ag counter inactive | TAAR1 ag count inactive
O=C(Nc1ccc(N2CCCCC2)cc1)c1cncc(Br)c1	none
COc1ccccc1NC(=S)NC(NC(=O)c1ccco1)C(Cl)(Cl)Cl (centres undefined)	none
Cn1c(-c2ccccc2)cc(=NNS(C)(=O)=O)c2cc(S(=O)(=O)O)ccc21	none (no result: GPR7 antag)
Cc1ccc(S(=O)(=O)NN2C(=O)/C(=C/c3cccn3C)SC2=S)cc1	none (no result: TAAR1 ag, DAGLB inh, MPTP inh, TAAR1 antag)
Cc1nn(C2CCS(=O)(=O)C2)c(C)c1CN(C)C(=O)c1ccc(F)cc1 (centres undefined)	none (no result: GPR7 antag)
c1ccc(CCNc2nc(-c3ccncc3)nc3ccccc23)cc1	TAAR1 antag 67 (no result: DAGLB inh) | TAAR1 nonsel count 27 | TAAR1 ant conf inactive | Ga16 ag counter inactive | TAAR1 ag count inactive
CCc1cc2c(nc1CC)CCCN2S(=O)(=O)c1cccs1	none (no result: DAGLB inh, GPR7 antag, MPTP inh)
Cc1ccc(-c2[nH]ncc2/C=N/n2c(C)nc3ccccc3c2=O)cc1	TAAR1 antag 50.3 | TAAR1 nonsel count 22.6 | TAAR1 ant conf inactive | Ga16 ag counter inactive | TAAR1 ag count inactive
O=C(NCc1cc([N+](=O)[O-])ccc1O)c1cc(-c2ccncc2)nc2ccccc12	TAAR1 antag 66.6 | TAAR1 nonsel count 31.6 | TAAR1 ant conf 56.4 | Ga16 ag counter inactive | TAAR1 ag count inactive
COc1ccccc1N1CCN(C(=O)c2ccc(-c3nc4ccccc4s3)o2)CC1	TAAR1 antag 54 (no result: GPR7 antag) | TAAR1 nonsel count 22 | TAAR1 ant conf inactive | Ga16 ag counter inactive | TAAR1 ag count inactive
CS(=O)(=O)N1CCN(c2ccc(NC(=O)COc3ccccc3[N+](=O)[O-])cc2)CC1	TAAR1 antag 63.3 | TAAR1 nonsel count 27.6 | TAAR1 ant conf inactive | Ga16 ag counter 11.8 | TAAR1 ag count inactive
CC(C)(C)OC(=O)NCCCCCNC(=O)c1nc[nH]c1C(=O)N1CCc2ccccc2C1	TAAR1 antag 76 (no result: GPR7 antag) | TAAR1 nonsel count 34 | TAAR1 ant conf 52 | Ga16 ag counter inactive | TAAR1 ag count inactive
O=C(c1ccc([N+](=O)[O-])cc1)N1CCc2ccccc2C1	none
CCOC(=O)c1cc2c(N)c(C(=O)c3cc(C#N)c(SC)nc3C)sc2nc1C	TAAR1 antag 68 | TAAR1 nonsel count 31 | TAAR1 ant conf inactive | Ga16 ag counter inactive | TAAR1 ag count inactive
COC(=O)c1cccc(NC(=O)c2ccc(S(=O)(=O)N(C)c3ccccc3OC)cc2)c1	TAAR1 antag 70 (no result: GPR7 antag) | TAAR1 nonsel count 32 | TAAR1 ant conf inactive | Ga16 ag counter inactive | TAAR1 ag count inactive
O=C(CSc1nnc(NC2CCCCC2)s1)Nc1ccc2c(c1)C(=O)c1ccccc1C2=O	none
O=S(=O)(CCNC1CC1)NC1CCCCC1	none (no result: GPR7 antag)
CCN(CC)C(=O)c1cccc(-c2csc(C(C)(O)c3cccc(F)c3)n2)c1 (centres undefined)	TAAR1 antag 80 (no result: DAGLB inh, GPR7 antag) | TAAR1 nonsel count 43 | TAAR1 ant conf 57 | Ga16 ag counter 12 | TAAR1 ag count inactive
CC(C)(C)N(Cc1ccccc1)C(=O)COC(=O)c1ccccc1SCC(=O)N1CCCC1	TAAR1 antag 61.2 (no result: GPR7 antag) | TAAR1 nonsel count inactive | TAAR1 ant conf inactive | Ga16 ag counter inactive | TAAR1 ag count inactive
COc1ccc(C(=O)Nc2cccc(-c3nnc(-c4ccco4)o3)c2)cc1	none
